Test results as given in ChEMBL document CHEMBL1154262, “Inhibitors of osteoclast formation from rhizomes of Cibotium barometz” (J Nat Prod, 2009).

Key:
[1] = Inhibition of osteoclastogenesis in RANKL and M-CSF-stimulated mouse BMDM cells at 200 uM after 4 days by TRAP assay; type: functional; conditions: 96 h
In short: (§1)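 Mouse femur/tibia marrow cells grown 3 days at 37 °C in R-MEM/10% FBS with M-CSF 100 ng/mL to give BMMs, lifted with trypsin/EDTA. They were then differentiated with M-CSF 20 ng/mL and RANKL 100 ng/mL plus compound, with medium changed every 2 days. At day 4, TRAP staining was done and TRAP-positive multinucleated cells per well were counted relative to DMSO control.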

[2] = Cytotoxicity against RANKL and M-CSF-stimulated mouse BMDM cells at 100 to 200 uM after 72 hrs by MTS-cell titer assay; type: cell-based
In short: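 Bone marrow macrophages from femora and tibia of 6-8 week old mice, expanded 3 days in R-MEM/10% FBS with M-CSF 100 ng/mL, then trypsin/EDTA-lifted. Cells exposed to compound alongside recombinant M-CSF 20 ng/mL plus RANKL 100 ng/mL for 72 h at 37 °C. Percent survival read by MTS (CellTiter 96 Aqueous) against DMSO-treated control.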

[3] = test system: BMDM; assay: Inhibition of osteoclastogenesis in RANKL and M-CSF-stimulated mouse BMDM cells after 4 days by TRAP assay; type: functional, cell-based; in short: as §1

Structure (SMILES)	inhibition at 200 µM [1]	Activity [2]	Activity [3]
CC1=CC(=O)CC(C)(C)[C@@]1(O)/C=C/[C@H](C)O[C@@H]1O[C@H](CO)[C@@H](O)[C@H](O)[C@H]1O [6S,9S-ROSEOSIDE]	75%	Non-toxic	Dose-dependent effect
CO[C@@H]1C[C@](O)(CO[C@@H]2O[C@H](CO)[C@@H](OC(=O)/C=C/c3ccc(O)c(O)c3)[C@H](O)[C@H]2O)[C@H](OC)O1 [CIBOTIUMBAROSIDE B]	73%	Non-toxic	Dose-dependent effect
CCCCC/C=C\C/C=C\CCCCCCCC(=O)OC[C@@H](O)CO[C@H]1O[C@H](CS(=O)(=O)O)[C@@H](O)[C@H](O)[C@H]1O	97%	–	Dose-dependent effect
